Source: ChEMBL document CHEMBL1141776, “Gymnoascolides A-C: aromatic butenolides from an Australian isolate of the soil ascomycete Gymnoascus reessii” (2005)
The source made the active and inactive calls. No cut-off for these calls is given here.

Tests used:
Parastagonospora nodorum = experiment: Antifungal activity against Septoria nodorum after 48 hrs by agar-based microtiter plate assay; assay type: functional
In short: (§1)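 Agar-based microtiter plate assay: spores (20 000 sp/well) applied to potato dextrose agar in wells containing serial 2-fold dilutions of test compound. Plates incubated at 24 °C; fungal growth assessed qualitatively at 48 h.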

Candida albicans [1] = experiment: Antifungal activity against Candida albicans after 48 hrs by agar-based microtiter plate assay; assay type: functional; in short: as §1
Bacillus subtilis = experiment: Antibacterial activity against Bacillus subtilis; assay type: functional, organism-based
NS1 = experiment: Cytotoxicity against mouse NS1 cells; assay type: functional, cell-based
[2] = tested on: Haemonchus contortus (nematode); experiment: Nematicidal activity against Haemonchus contortus
Candida albicans [3] = experiment: Antifungal activity against Candida albicans up to […] after 48 hrs by agar-based microtiter plate assay; assay type: functional, organism-based; in short: as §1

Structure (SMILES)	LD99 (Parastagonospora nodorum)	LD99 (Candida albicans [1])	Activity (Bacillus subtilis)	Activity (NS1)	Activity [2]	Activity (Candida albicans [3])
C[C@@H]1[C@H](O)[C@@H](C)/C=C/C=C/C=C/C=C/C=C/C=C/C=C/[C@H](O[C@@H]2O[C@H](C)[C@@H](O)[C@H](N)[C@@H]2O)C[C@@H]2O[C@](O)(C[C@@H](O)C[C@@H](O)[C@H](O)CC[C@@H](O)C[C@@H](O)CC(=O)O[C@H]1C)C[C@H](O)[C@H]2C(=O)O [AMPHOTERICIN B]	0.0031 mg/mL	0.0031 mg/mL				
CO[C@H]1OC(=O)C(c2ccccc2)=C1C(O)c1ccccc1 (stereo partly specified)			inactive	inactive	inactive	
CO[C@@H]1OC(=O)C(c2ccccc2)=C1C(O)c1ccccc1 (stereo partly specified)			inactive	inactive	inactive	
C[C@@H]1C[C@H]2O[C@@H]2/C=C\C=C\C(=O)Cc2c(Cl)c(O)cc(O)c2C(=O)O1 [RADICICOL]	0.012 mg/mL	0.012 mg/mL				
C[C@@H]1C[C@@H]([C@H](O)CC2CC(=O)NC(=O)C2)C(=O)[C@@H](C)C1 [CYCLOHEXIMIDE]	0.0063 mg/mL					inactive
O=C1OCC(Cc2ccccc2)=C1c1ccccc1 [GYMNOASCOLIDE A]	0.013 mg/mL		inactive	inactive	inactive	inactive
CN(CC[C@H](N)CC(=O)N[C@@H]1C=C[C@@H](n2ccc(N)nc2=O)O[C@H]1C(=O)O)C(=N)N.Cl [BLASTICIDIN S HCL]	0.0016 mg/mL	0.00039 mg/mL				
CCCC[C@H]1C(=O)O[C@H](C)[C@H](NC(=O)c2cccc(NC=O)c2O)C(=O)O[C@@H](C)[C@@H]1OC(=O)CC(C)C [ANTIMYCIN A3]	0.0002 mg/mL	0.05 mg/mL				
